What was measured:
[1] = folding enthalpy; higher = less favourable; fluorescence melt of hairpins on a sequencing array, two-state fit; settings: sodium 0.088 M
How it was run: (§1)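 Folding enthalpy and melting temperature were estimated with bootstrapped two-state fits and combined across four replicates by inverse-variance weighting, with fitted temperatures raised by 9.35 °C to match UV melts. The data were Cy3 fluorescence of library hairpins, with annealed Cy3 and quencher oligos, on a sequenced MiSeq flow cell in 50 mM Na-HEPES pH 8.0, 25 mM NaCl, imaged in 2.5 °C steps up to 60 °C and normalised to pre-quench Cy3 and control constructs.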

[2] = melting temperature; fluorescence melt of hairpins on a sequencing array, two-state fit, raised by 9.35 °C to match UV melts; settings: sodium 0.088 M
How it was run: as §1

Sequence	folding enthalpy [1] [kcal/mol]	Tm [2] [°C]
GCGAGATCGAAAGATCGC (((..(((....))))))	-24.3	52.1
GCGGACGGAAACGTTCGC (((.(((....))).)))	-44.9	64.2
GATCTGGGTCAGATC ((((((...))))))	-35.9	48.6
GATCCAAATATGGATC ((((((....))))))	-34.1	49.4
GATCTTGCTGAAGATC ((((((....))))))	-31.4	43.2
GTAGTCGAAAGACCTTAC ((((((....)))..)))	-14.1	29.4
GACGTGCGAAAGCAGTC (((.(((....))))))	-21.6	54.9
GCAAATCGAAAGATTGC (((.(((....))))))	-24	48.9
GCAAGGGGAAACCCTTAC (.(((((....))))).)	-14.3	33.6
GGATTGCGAAAGCACTCC (((.(((....))).)))	-34.9	49.4
GCTCAGCGAAAGCTATGC ((..(((....)))..))	-12.6	36.4
GATCAGCGGACTGATC ((((((....))))))	-33.9	50.3
GCGTAACCGAAAGGTCGC (((..(((....))))))	-34.2	53
GATCTACGAAAGTATATC (((.(((....))).)))	-22.4	32.5
GATCATGATATGATC ((((((...))))))	-31.3	48.4
GCATTGCGAAAGCCATGC ((((.((....)).))))	-29.1	58.4
GTTGCCGAAAGGCTAAAC ((((((....)))..)))	-9.35	34.5
GGTTAAGGAAACTTGACC (((.(((....))).)))	-30.1	40.3
GAGTTGGGAAACCAACCC (.(((((....))))).)	-13.8	40.5

Sequence	folding enthalpy [1] [kcal/mol]	Tm [2] [°C]
GCGATGACTCGC ((((....))))	-21.7	47.2
GCTGGTGGAAACGTCAGC ((((..(....)..))))	-23.9	43.3
TAACGGAAACGTTA (((((....)))))	-18.4	41.3
GCTGTGCGAAAGCTCCGC ((.(.((....)).).))	-14.5	40
GGGACTGGAAACGGTTCC ((.((.(....).)).))	-18.9	42
GATCGGGGATCCGATC ((((((....))))))	-40.7	62.8
GGGGACGAAAGTCACCCC ((((((....)))..)))	-12.7	63.3
GGCGCTCGAAAGAGAGCC (((.(((....))).)))	-36.8	67.2
GTCCACGAAAGTGTTGAC ((((((....)))..)))	-17	31.6
GCTCCAGGAAACTGGAAC (.(((((....))))).)	-18.7	38.3
GTAGTGCGAAAGCAGTAC (((.(((....))).)))	-31.2	58.2
GTGGTAACGAAAGTTCAC (((..(((....))))))	-10.7	35.7
GGAATCGAAAGATTTCC ((((((....))).)))	-27	41.5
GCTCTGCGAAAGCAATGC ((..(((....)))..))	-10.5	31.6
GATTTCGCGAAAGCGATC (((..(((....))))))	-5.88	17.8
GGCATCGAAAGATAGGCC ((((((....)))..)))	-27.2	46
GACCCAGAAATGGGTC ((((((....))))))	-35.3	64
GCATTGGAAACAATGC ((((((....))))))	-39.4	57.7
GGACAAGCGAAAGCTTCC (((..(((....))))))	-12.3	29.2

Reference: the array DNA melting data of Ke et al. (doi:10.1101/2024.01.08.574731)
